KCNQ1 act = potentiators or activators of human KCNQ1 potassium channel; P51787; CHO-K1 KCNQ1, thallium flux FluxOR fluorescence; stronger effect = higher value; B-score at 10 µM; actives 0.35% (n = 310,000);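 active means fluorescence ratio B-score, a plate-corrected score, at least three library SD, with initial intensity B-score within 5 SD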
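Material: CHO-K1 cells stably expressing KCNQ1. Medium: assay buffer for compound exposure, DMSO matched across wells. Reagent: K+/Tl+ depolarizing stimulus. Compound dosing: single-concentration screen. Times: 37 °C overnight plating, 90-min dark dye load, 20-min compound pretreatment. Technique: FluxOR Tl+ flux fluorescence.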
KCNK9 inh = inhibitors of human KCNK9 two-pore domain potassium channel; AID 488922; B-score at 10 µM; actives 1.2% (n = 310,000); HEK293 KCNK9, FluxOR thallium flux fluorescence; stronger effect = lower value; Q9NPC2;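 active means ratio B-score over 3 SD below the library mean, with starting fluorescence within 5 SD of its mean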;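 further: negative B-score means less thallium flux so channel inhibition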
KCNK3 inh = human KCNK3 channel inhibition, primary screen. CHO-KCNK3 thallium flux, FluxOR fluorescence; stronger effect = lower value. B-score at 10 µM. actives 0.84% (n = 340,000). AID 602410;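 active means B-score under library mean minus 4 SD, starting fluorescence ratio at most library mean plus 5 SD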;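 further: more negative B-score means stronger inhibition of thallium flux through KCNK3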
Kir21 block = blocks the mouse Kir2.1 inward-rectifier potassium channel; P35561; HEK293-Kir2.1, FluxOR thallium flux fluorescence; stronger effect = lower value; B-score at 10 µM; actives 0.85% (n = 310,000);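 active means fluorescence ratio B-score at or below minus 3 SD of library scores, with starting-brightness B-score within 2 SD, cut at about -4.2 in these data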;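 further: channel flux triggered by added potassium and thallium sulfate stimulus; B-score of peak minus minimum fluorescence over baseline after thallium stimulus; more negative B-score means stronger Kir2.1 block with less thallium influx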
KCNQ1 block = human KCNQ1 channel inhibition | B-score at 10 µM | actives 1.3% (n = 310,000) | CHO-K1 KCNQ1, FluxOR thallium flux fluorescence; stronger effect = higher value | AID 2642;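 active means compounds whose thallium flux B-score, printed positive for inhibition, exceeds three library SD while starting fluorescence stays within three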;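 further: channel opened by potassium depolarization with thallium stimulus after 20 min compound exposure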
hERG rescue = hERG (human) protection from proarrhythmic block. Q12809. CHO-hERG, FluxOR thallium flux, dofetilide IC70 present. activation (rescue from dofetilide block), less the hit threshold, % at 10 µM. actives 0.51% (n = 310,000);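 active means activation above the mean of controls blocked by dofetilide plus 5 SD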;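 further: thallium influx through hERG after potassium depolarization seen as dye fluorescence rise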
Starred values were filed as active, the others as inactive; i = inactive; . = no result given. Rows were chosen to be rich in hits. Some 3.7% of all compounds tested hit in one or more screens of this group.

SMILES	KCNQ1 act	KCNK9 inh	KCNK3 inh	Kir21 block	KCNQ1 block	hERG rescue
Cc1c(C(=O)NCCn2ccc3ccccc32)cccc1[N+](=O)[O-]	i	i	i	-1.8	i	-7
COCCn1c(-c2ccc(OC)cc2)cnc1SCC(=O)Nc1cc(C)on1	i	i	i	-0.05	i	-2
N#CC1=C(SCC(=O)NC23CC4CC(CC(C4)C2)C3)NC(=O)C(C#N)C12CCCCC2 (centres undefined)	i	i	i	0.47	10*	-9
COc1ccc(CCNc2cc(C)nc3c(-c4ccccc4)cnn23)cc1OC	i	i	i	-0.03	i	-1
COc1ccc(C(CCNCc2ccccc2)c2ccc(F)cc2)cc1 (centres undefined)	i	i	i	-12*	i	-16
COc1ccccc1OCc1nnc(SCC(=O)Nc2ccc(N3CCOCC3)cc2)n1C	i	i	i	0.49	i	-6
CC1CCCN(C(=O)c2ccc(OC3CCN(CCc4ccccc4)CC3)cc2)C1 (centres undefined)	i	i	i	-4.5*	i	-7
Cc1ccc(/C=C2\SC(=S)N(NS(=O)(=O)c3ccc(C)cc3)C2=O)cc1	27*	i	i	0.68	i	-5
C/C=C/c1ccc(OCCOCCNCc2ccccc2)c(OC)c1	i	i	i	-6.2*	i	-12
COc1ccc(C(=O)CC(=O)C(=O)Nc2ccc(C)cc2Cl)cc1	i	i	i	0.89	i	56*
O=C(NC12CC3CC(CC(C3)C1)C2)c1ccc(-c2ccc(Cl)cc2)o1	i	i	i	-0.29	i	-11
CC(OC(=O)c1ccc(F)cc1)C(=O)Nc1nc(-c2cccc([N+](=O)[O-])c2)cs1 (centres undefined)	i	-7.4*	i	-1.2	i	-5
NNc1nc(-c2ccccc2)c2ccccc2n1	i	i	i	-0.96	i	-22
CCOc1ccccc1CNS(=O)(=O)c1ccc2[nH]c(=O)sc2c1	i	i	i	-5.2*	i	-7
CCc1ccccc1NC(=O)NNC(=O)CCc1ccc(OC)cc1	i	i	i	-0.86	i	-10
CC(C)(C)OC(=O)CNC(=O)c1[nH]cnc1C(=O)NCCCCCNC(=O)OC(C)(C)C	i	i	i	-0.11	i	-21
O=C1NC[C@H](Cc2ccccc2)N(C[C@H]2CCCN2C[C@H](Cc2ccccc2)N2C[C@H](Cc3ccccc3)N(CC3CCCCCC3)C(=O)C2=O)C1=O	.	.	-9*	.	.	.
C=CC1CN(C(=O)OCC(Cl)(Cl)Cl)C2CC3c4ccc(OC)cc4NC3C3CC1C2CO3 (centres undefined)	i	i	.	-0.73	7*	-17
N#C/C(=C\c1ccc(-c2ccccc2Cl)o1)C(=O)Nc1nc2ccccc2s1	i	i	i	0.5	i	10*
COc1ccc(CN2[C@@H](CC(=O)O)c3ccc(C(F)(F)F)cc3S2(=O)=O)cc1	i	i	.	-0.26	i	-3
N#C/C(=C\c1cccnc1)C(=O)Nc1cccc2ccccc12	i	i	i	-4.5*	i	-5
Cc1nc(/N=C\c2ccc(N(C)C)cc2)sc1C	i	i	i	1.6	i	-4
CCn1ncc(Cl)c1C(=O)NC(=S)Nc1c(C)cc(C)cc1[N+](=O)[O-]	i	i	i	-1.5	i	5.8*
Cc1ccc(/C([O-])=C(/C(=S)NCc2ccco2)[n+]2ccccc2)cc1	i	i	.	1.4	i	-7
Cn1c2ccccc2c(=O)c2cc(C#Cc3cccc(N)c3)ccc21	.	.	i	.	.	.
SMILES	KCNQ1 act	KCNK9 inh	KCNK3 inh	Kir21 block	KCNQ1 block	hERG rescue
NN1C(=O)/C(=C\c2ccco2)SC1=S	i	i	i	-0.25	i	1
Cc1ccc(SCCNC(=O)c2ccc(C)c([N+](=O)[O-])c2)cc1	i	i	i	0.06	i	-15
CC(C)(C)C(=O)N1CCCC1C(=O)O (centres undefined)	i	i	i	1.1	i	4.9*
O=C(CSc1nc2c(c(=O)[nH]1)CCC2)Nc1cccc(F)c1	i	i	i	0.02	i	-2
COCCNC(=O)C(C)OC(=O)c1cc2sccc2n1C (centres undefined)	i	i	i	0.24	i	5.7*
CC(=O)c1ccc(OCC(O)COc2ccc(C(C)=O)cc2)cc1	i	i	i	2.9	i	4.9*
O=S(=O)(c1ccc(Cl)cc1)N1CCC(O)(CN2CCN(Cc3ccccc3)CC2)CC1	i	i	i	-5.4*	i	-10
Cc1[nH]n2c(=O)cc(-c3ccc([N+](=O)[O-])cc3)nc2c1-c1ccccc1	i	i	i	-0.14	7*	-8
CCOC(=O)c1c(NC(=S)NCCc2ccccc2)sc2c1CC(C(C)C)OC2 (centres undefined)	8*	i	i	1.3	i	1
COc1ccc(C(=O)Nc2c(N)nc[nH]c2=O)cc1	i	i	i	-0.15	i	-5
c1ccc(-c2csc3ncnc(NCc4ccccn4)c23)cc1	i	i	i	-2.5	i	-24
S=C(NCCC(c1ccccc1)c1ccccc1)Nc1ccccc1Cl	i	i	i	-0.91	12*	-16
CN[C@@H]1CC[C@H](c2ccc(Cl)c(Cl)c2)c2ccccc21	i	i	i	-5.8*	i	.
O=C(Cc1cn(Cc2cccc(Cl)c2)c2ccccc12)N1CCCC1	i	i	i	-5.2*	i	-14
O=C(CNC(=O)c1ccc(F)cc1)N/N=C/c1cc(Br)ccc1OCc1ccccc1	i	i	i	0.05	i	-2
O=S(=O)(Nc1ccccc1N1CCOCC1)c1ccccc1C(F)(F)F	.	.	-10*	.	.	.
COc1ccccc1NC(=O)CN1CCC(C(=O)c2ccc(F)cc2)CC1	i	i	i	-0.43	i	-16
C=C(C(=O)c1ccccc1)C(C)C(=C)C(=O)c1ccccc1	i	i	i	-4.4*	i	-5
CC(C)c1ccc(C2C3=C(CC(C)(C)CC3=O)NC3=C2C(=O)c2ccccc23)cc1 (centres undefined)	i	i	i	-0.56	11*	-7
CCN(CC)S(=O)(=O)c1cccc(C(=O)NNC(=O)C2=NN(c3ccccc3)C(=O)CC2)c1	i	i	i	0.88	i	-5
CC1(c2ccccc2)NC(=O)N(CC(=O)Nc2ccccc2N2CCCC2)C1=O (centres undefined)	i	i	i	-1.8	i	-11
